ChEMBL document CHEMBL1126072, “Hydantoin bioisosteres. In vivo active spiro hydroxy acetic acid aldose reductase inhibitors” (J Med Chem, 1992)

Tests used:
Rattus norvegicus [1] = assay: Effective dose was tested against the inhibition of sorbitol accumulation in sciatic nerves from streptozotocin-diabetic rats dosed at 3*25 mg/kg over 27h.; type: functional; conditions: Sciatic nerve
[2] = target: T1, Aldo-keto reductase family 1 member B1 (Homo sapiens, UniProt P15121); assay: Inhibitory activity against human placental aldose reductase
Rattus norvegicus [3] = assay: Inhibition of sorbitol accumulation in sciatic nerves from streptozotocin-diabetic rats dosed at 3*25 mg/kg over 27h.; type: functional, Sciatic nerve
Rattus norvegicus [4] = assay: Inhibition of sorbitol accumulation in sciatic nerves from streptozotocin-diabetic rats dosed at 3*10 mg/kg over 27h.; type: functional, Sciatic nerve
Procedure, shortened: (§1)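 Male Sprague-Dawley rats (180–220 g, 42–54 days) made diabetic with streptozotocin 85 mg/kg at 0 h. Oral gavage at 4, 7 and 24 h, dose quoted per time point. Sciatic nerve sorbitol measured with sorbitol dehydrogenase/NAD in pH 9.4 glycine. Mean (±SEM) percent inhibition against untreated diabetic controls, Student's t test on absolute sorbitol.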

Rattus norvegicus [5] = assay: In vivo inhibition of sorbitol accumulation in sciatic nerves from streptozotocin-diabetic rats dosed at 1*25 mg/kg over 5 days.; type: functional, Sciatic nerve
Rattus norvegicus [6] = assay: Plasma concentration at 3h after the last dose of 25 mg/kg for 5 days.; type: functional
Rattus norvegicus [7] = assay: In vivo inhibition of sorbitol accumulation in sciatic nerves from streptozotocin-diabetic rats dosed at 3*25 mg/kg over 27h.; type: functional, Sciatic nerve
Rattus norvegicus [8] = assay: Inhibition of sorbitol accumulation in sciatic nerves from streptozotocin-diabetic rats dosed at 3*100 mg/kg over 27h.; type: functional, Sciatic nerve; procedure, shortened: as §1
Rattus norvegicus [9] = assay: Inhibition of sorbitol accumulation in sciatic nerves from streptozotocin-diabetic rats dosed at 3*50 mg/kg over 27h.; type: functional, Sciatic nerve; procedure, shortened: as §1
[10] = target: T1, Aldo-keto reductase family 1 member B1; assay: Compound was tested in vitro for its inhibitory activity against human placental aldose reductase
Rattus norvegicus [11] = assay: Nerve concentration at 3h after the last dose of 25 mg/kg for 5 days.; type: functional
[12] = target: T1, Aldo-keto reductase family 1 member B1; assay: ARI(aldose reductase inhibitor) enantiospecificity against human placental aldose reductase.

SMILES	IC50 [2]	ED50 (Rattus norvegicus [1])	Inhibition (Rattus norvegicus [3])	other results
C1CCC(NC2CCCCC2)CC1.O=C(O)C[C@]1(O)C[C@@H](C(=O)c2ccccc2)Oc2ccc(F)cc21	1.39 µM		1%	
C[C@@H]1C[C@@](O)(CC(=O)O)c2ccc(F)cc2O1	5.42 µM			
C[C@@H]1C[C@@](O)(CC(=O)O)c2cc(Cl)c3ccccc3c2O1	0.4 µM	29.1 mg/kg	45%	
C[C@@H]1C[C@@](O)(CC(=O)O)c2cc([N+](=O)[O-])ccc2O1	0.08 µM	12 mg/kg	74%	
C[C@@H]1C[C@@](O)(CC(=O)O)c2c(ccc(Cl)c2[N+](=O)[O-])O1	95.5 µM			
C[C@@H]1C[C@@](O)(CC(=O)O)c2cc(Cl)ccc2O1	0.82 µM	14.9 mg/kg	67%	
C[C@@H]1C[C@@](O)(CC(=O)O)c2cc(F)ccc2O1	0.2 µM	23 mg/kg	56%	Inhibition (Rattus norvegicus [5]): 13%; Tissue levels (Rattus norvegicus [6]): <0.5 µg/mL; Inhibition (Rattus norvegicus [7]): 22%; Inhibition (Rattus norvegicus [8]): 92%; Inhibition (Rattus norvegicus [9]): 81%; IC50 [10]: 0.31 µM
C[C@@H]1C[C@@](O)(CC(=O)O)c2cc(Cl)c(Br)cc2O1	0.07 µM	11.3 mg/kg		Inhibition (Rattus norvegicus [5]): 33%; Tissue levels (Rattus norvegicus [6]): 12.7 µg/mL; Inhibition (Rattus norvegicus [7]): 46%; Inhibition (Rattus norvegicus [4]): 46%; IC50 [10]: 0.05 µM; Tissue levels (Rattus norvegicus [11]): 3.11 µg/mL
CC(=O)c1ccc2c(c1)[C@](O)(CC(=O)O)C[C@@H](C)O2	0.65 µM		5%	
O=C(O)C[C@]1(O)C[C@@H](c2ccccc2)Oc2ccc(F)cc21	2.67 µM			Inhibition (Rattus norvegicus [9]): 3%
C[C@@H]1C[C@@](O)(CC(=O)O)c2ccccc2O1	14.8 µM			Inhibition (Rattus norvegicus [9]): 9%
C[C@@H]1C[C@@](O)(CC(=O)O)c2cc(F)c(Cl)cc2O1 (stereo in doubt; 23)	0.06 µM	5.1 mg/kg	76%	Inhibition (Rattus norvegicus [5]): 55%; IC50 [12]: 0.0493 µM; Tissue levels (Rattus norvegicus [6]): 14.2 µg/mL; Inhibition (Rattus norvegicus [7]): 72%; IC50 [10]: 0.012 µM; Tissue levels (Rattus norvegicus [11]): 1.85 µg/mL
O=C(O)C[C@@]1(O)c2cc(F)ccc2O[C@@H]2CCCC[C@@H]21	11 µM			
CC(C)(C)[C@@H]1C[C@@](O)(CC(=O)O)c2cc(F)ccc2O1	0.36 µM	47.6 mg/kg	29%	
C[C@@H]1C[C@@](O)(CC(=O)O)c2cc(Cl)c(F)cc2O1	0.39 µM	19 mg/kg		Inhibition (Rattus norvegicus [5]): -30%; Tissue levels (Rattus norvegicus [6]): 13.4 µg/mL; Inhibition (Rattus norvegicus [7]): 29%; Inhibition (Rattus norvegicus [4]): 29%; IC50 [10]: 0.41 µM; Tissue levels (Rattus norvegicus [11]): 2.35 µg/mL
CC(C)[C@@H]1C[C@@](O)(CC(=O)O)c2cc(F)ccc2O1	0.57 µM		-7%	
C[C@@H]1C[C@@](O)(CC(=O)O)c2ccc(Cl)c(Cl)c2O1	0.78 µM			
CC1(C)C[C@@](O)(CC(=O)O)c2cc(F)ccc2O1	3.46 µM	83.2 mg/kg		Inhibition (Rattus norvegicus [8]): 56%
CC1(C)C[C@@](O)(CC(=O)O)c2cc([N+](=O)[O-])ccc2O1	0.4 µM	37.2 mg/kg	37%	
C[C@@H]1C[C@@](O)(CC(=O)O)c2cc(Cl)c(Cl)cc2O1				IC50 [12]: 5.62 µM
C[C@@H]1C[C@@](O)(CC(=O)O)c2cccc(Cl)c2O1	5.7 µM			
Cc1cc2c(cc1Cl)[C@](O)(CC(=O)O)C[C@@H](C)O2	0.24 µM	12.7 mg/kg	72%	
CCc1cc2c(cc1Cl)[C@](O)(CC(=O)O)C[C@@H](C)O2	0.1 µM	13.6 mg/kg		Inhibition (Rattus norvegicus [4]): 40%
Cc1cc2c(cc1[N+](=O)[O-])[C@](O)(CC(=O)O)C[C@@H](C)O2	0.09 µM	35 mg/kg	39%	
C[C@@H]1C[C@@](O)(CC(=O)O)c2ccc(Cl)cc2O1	3.32 µM		0%	
COc1ccc2c(c1)[C@](O)(CC(=O)O)C[C@@H](C)O2	281 µM			
C[C@@H]1C[C@@](O)(CC(=O)O)c2c(ccc(F)c2Br)O1	4.5 µM			
C[C@@H]1C[C@@](O)(CC(=O)O)c2c(Cl)cccc2O1	43.5 µM			

Continued by falling IC50 [2], values first:

IC50 [2]	SMILES	ED50 (Rattus norvegicus [1])	Inhibition (Rattus norvegicus [3])	other results
29.4 µM	C[C@@H]1C[C@@](O)(CC(=O)O)c2c(Cl)cc(Cl)cc2O1			
29.4 µM	C[C@@H]1[C@@H](C)Oc2ccc(F)cc2[C@]1(O)CC(=O)O			
14.8 µM	CC1(C)C[C@@](O)(CC(=O)O)c2c(ccc(Cl)c2Cl)O1			
13.1 µM	C[C@@H]1C[C@@](O)(CC(=O)O)c2c(Cl)ccc(Cl)c2O1			
11.3 µM	Cc1ccc2c(c1)[C@](O)(CC(=O)O)C[C@@H](C)O2		-16%	
11 µM	C[C@@H]1COc2ccc(F)cc2[C@]1(O)CC(=O)O			
8.22 µM	C[C@@H]1C[C@@](O)(CC(=O)O)c2cc(S(C)(=O)=O)ccc2O1			
5.16 µM	C[C@@H]1C[C@@](O)(CC(=O)O)c2cc(Br)cc(Cl)c2O1			
1.86 µM	CC1(C)C[C@@](O)(CC(=O)O)c2cc(Cl)c(Cl)cc2O1		6%	
1.67 µM	C[C@@H]1C[C@@](O)(CC(=O)O)c2cc(Br)ccc2O1	60.8 mg/kg	21%	
1.63 µM	C[C@@H]1C[C@@](O)(CC(=O)O)c2c(ccc(Cl)c2Cl)O1	25 mg/kg	50%	
1.63 µM	C[C@@H]1C[C@@](O)(CC(=O)O)C2=C(C=CCC2(C)[N+](=O)[O-])O1 (some centres undefined)		-31%	
1.18 µM	Cc1cc(Cl)cc2c1O[C@H](C)C[C@@]2(O)CC(=O)O	49 mg/kg	28%	
1.14 µM	O=C(O)C[C@]1(O)C[C@@H](CCc2ccccc2)Oc2ccc(F)cc21		5%	
1 µM	C[C@@H]1C[C@@](O)(CC(=O)O)c2cc(Cl)cc(Cl)c2O1	26.6 mg/kg	48%	
0.97 µM	CCC[C@@H]1C[C@@](O)(CC(=O)O)c2cc(F)ccc2O1	70.8 mg/kg	16%	
0.91 µM	C[C@H]1Oc2ccc(F)cc2[C@](O)(CC(=O)O)[C@H]1C	47.6 mg/kg	29%	
0.62 µM	CC[C@@H]1C[C@@](O)(CC(=O)O)c2cc(F)ccc2O1	50.6 mg/kg	27%	
0.6 µM	O=C(O)C[C@]1(O)CCOc2ccc(F)cc21	71.4 mg/kg		Inhibition (Rattus norvegicus [8]): 61%
0.25 µM	C[C@@H]1C[C@@](O)(CC(=O)O)c2cc(F)c(F)cc2O1	5.94 mg/kg		Inhibition (Rattus norvegicus [5]): -20%; Tissue levels (Rattus norvegicus [6]): 2.19 µg/mL; Inhibition (Rattus norvegicus [7]): 67%; Inhibition (Rattus norvegicus [4]): 67%; IC50 [10]: 0.35 µM; Tissue levels (Rattus norvegicus [11]): <0.1 µg/mL
0.19 µM	COc1cc2c(cc1Cl)[C@](O)(CC(=O)O)C[C@@H](C)O2	36.5 mg/kg	53%	
0.13 µM	C[C@@H]1C[C@@](O)(CC(=O)O)c2cc(C#N)c(F)cc2O1	29.2 mg/kg		Inhibition (Rattus norvegicus [4]): 15%
0.11 µM	C[C@@H]1C[C@@](O)(CC(=O)O)c2cc([N+](=O)[O-])c(Cl)cc2O1	14.9 mg/kg	67%	
0.09 µM	C[C@@H]1C[C@@](O)(CC(=O)O)c2cc(F)c(Br)cc2O1	4.94 mg/kg		Inhibition (Rattus norvegicus [5]): 44%; Tissue levels (Rattus norvegicus [6]): 8.8 µg/mL; Inhibition (Rattus norvegicus [7]): 73%; Inhibition (Rattus norvegicus [4]): 73%; IC50 [10]: 0.12 µM; Tissue levels (Rattus norvegicus [11]): 1.31 µg/mL
0.07 µM	C[C@@H]1C[C@@](O)(CC(=O)O)c2cc([N+](=O)[O-])c(F)cc2O1			Inhibition (Rattus norvegicus [4]): 5%
0.07 µM	C[C@@H]1C[C@@](O)(CC(=O)O)c2ccc(C(=O)O)cc2O1	26.6 mg/kg	48%	
0.06 µM	C[C@@H]1C[C@@](O)(CC(=O)O)c2cc(Cl)c(OCc3ccccc3)cc2O1	32 mg/kg		Inhibition (Rattus norvegicus [4]): 12%
